Test results as given in paper PMC6104635 (ACS chemical neuroscience, 2018).
Numbering of substitutions follows the chain as printed. Values joined by “and” are separate entries in the source; they are usually repeats but may differ in a detail not shown here. Equal entries are not always repeated. Where two headings read alike, the source gives them in different places.

How the values were obtained:
human M5 = molecular target: T1, human M5 (Homo sapiens, UniProt P08912); experiment: calcium mobilization assay, hM5-CHO cells, FDSS7000; type: cell-based
T1 sequence (P08912 1-532): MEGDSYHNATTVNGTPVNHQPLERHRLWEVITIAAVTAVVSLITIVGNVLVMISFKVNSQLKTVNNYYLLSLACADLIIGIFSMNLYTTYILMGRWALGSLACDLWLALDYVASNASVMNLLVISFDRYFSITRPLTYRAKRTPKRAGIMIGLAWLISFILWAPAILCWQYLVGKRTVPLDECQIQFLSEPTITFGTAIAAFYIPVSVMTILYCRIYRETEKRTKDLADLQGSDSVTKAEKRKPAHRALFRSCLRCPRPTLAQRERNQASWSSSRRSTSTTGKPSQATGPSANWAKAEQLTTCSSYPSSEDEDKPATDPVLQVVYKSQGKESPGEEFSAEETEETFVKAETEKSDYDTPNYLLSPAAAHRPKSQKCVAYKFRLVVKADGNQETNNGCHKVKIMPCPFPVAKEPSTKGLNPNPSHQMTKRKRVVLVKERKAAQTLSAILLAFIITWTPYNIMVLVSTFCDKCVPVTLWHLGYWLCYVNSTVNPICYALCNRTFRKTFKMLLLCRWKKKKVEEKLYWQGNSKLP
Procedure, shortened: (§1)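 CHO cells stably expressing human or rat M5 were grown in Ham's F-12 with 10% FBS, 20 mM HEPES and 500 μg/mL G418 (37 °C, 5% CO2), then plated at 20 000 cells/well without G418 the day before. Cells were loaded with 1.15 μM Fluo-4 AM for 45 min at 37 °C in HBSS, 20 mM HEPES and 2.5 mM probenecid. Test compound was given as a 10-point 1:3 series from 30 μM final for 2.5 min, then ACh EC20 for 1 min, with calcium read on FDSS7000. EC50 and efficacy came from a four-parameter logistic fit.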

hM5 = settings: read-out: hM5 EC50; 96 well-format FlexStation II, initial optimization; cited from earlier work
rat M5 = molecular target: T2, rat M5 (Rattus norvegicus, UniProt P08911); experiment: calcium mobilization assay, rM5-CHO cells, FDSS7000; type: cell-based; settings: functional calcium assay, n = 3
T2 sequence (P08911 1-531): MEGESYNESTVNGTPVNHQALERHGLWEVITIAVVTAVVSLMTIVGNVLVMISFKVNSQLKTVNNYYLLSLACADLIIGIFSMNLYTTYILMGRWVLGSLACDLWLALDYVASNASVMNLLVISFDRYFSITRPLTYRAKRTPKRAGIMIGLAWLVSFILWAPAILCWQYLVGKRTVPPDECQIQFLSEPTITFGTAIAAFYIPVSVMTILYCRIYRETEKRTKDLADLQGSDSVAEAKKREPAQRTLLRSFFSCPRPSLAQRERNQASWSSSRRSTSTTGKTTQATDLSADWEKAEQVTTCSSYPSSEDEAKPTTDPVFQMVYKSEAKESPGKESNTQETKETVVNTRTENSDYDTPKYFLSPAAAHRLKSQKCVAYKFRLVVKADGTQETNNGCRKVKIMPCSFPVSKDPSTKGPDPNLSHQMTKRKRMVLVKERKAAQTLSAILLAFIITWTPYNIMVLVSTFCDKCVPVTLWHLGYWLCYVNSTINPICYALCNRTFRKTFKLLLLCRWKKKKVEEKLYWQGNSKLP
Procedure, shortened: as §1

[1] = metabolite identification in rat hepatic microsomes; type: in vitro ADME; settings: rat and human hepatic microsomes, result in words
Procedure, shortened: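 Test compound was incubated with rat hepatic microsomes, run alongside human microsomes. Metabolite structures were proposed from LC-UV/MSn data, and major metabolites were assigned by relative peak areas.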

rat brain distribution = type: in vivo; settings: male, Sprague-Dawley, brain and plasma
Procedure, shortened: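 Male Sprague–Dawley rats received a single IV or IP cassette dose of 0.20–0.25 mg/kg, with n = 1 animal per cassette. Vehicle was ethanol/PEG400/DMSO, with excipient levels adjusted for solubility, at 0.5 mL/kg iv or 3 mL/kg ip. Plasma and brain were sampled nonserially and quantified by LC-MS/MS (positive ESI, MRM).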

[2] = plasma protein binding, human; type: in vitro ADME
[3] = brain homogenate binding, rat; type: in vitro ADME
[4] = plasma protein binding, rat; type: in vitro ADME
[5] = hepatic microsomal intrinsic clearance, human; type: in vitro ADME; settings: based on microsomal intrinsic clearance (CLint)
rat M2 = molecular target: T3, rat M2 (Rattus norvegicus, UniProt P10980); experiment: mAChR selectivity, PAM activity at rat M2; type: cell-based; settings: result in words
T3 sequence (P10980 1-466): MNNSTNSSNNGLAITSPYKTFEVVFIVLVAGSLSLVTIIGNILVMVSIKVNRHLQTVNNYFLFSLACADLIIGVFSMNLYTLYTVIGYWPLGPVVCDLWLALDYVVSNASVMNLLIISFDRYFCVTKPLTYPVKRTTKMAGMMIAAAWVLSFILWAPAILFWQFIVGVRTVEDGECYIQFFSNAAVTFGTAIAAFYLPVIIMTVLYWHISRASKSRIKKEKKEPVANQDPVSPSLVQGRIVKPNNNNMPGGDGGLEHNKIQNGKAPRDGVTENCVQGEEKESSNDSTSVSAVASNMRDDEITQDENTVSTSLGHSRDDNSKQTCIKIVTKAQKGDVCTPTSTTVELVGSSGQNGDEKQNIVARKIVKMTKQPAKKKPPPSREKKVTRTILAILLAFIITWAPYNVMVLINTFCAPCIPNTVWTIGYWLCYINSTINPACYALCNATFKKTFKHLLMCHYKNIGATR

human M1 = molecular target: T4, human M1 (Homo sapiens, UniProt P11229); experiment: mAChR selectivity, PAM activity at human M1; type: cell-based
T4 sequence (P11229 1-460): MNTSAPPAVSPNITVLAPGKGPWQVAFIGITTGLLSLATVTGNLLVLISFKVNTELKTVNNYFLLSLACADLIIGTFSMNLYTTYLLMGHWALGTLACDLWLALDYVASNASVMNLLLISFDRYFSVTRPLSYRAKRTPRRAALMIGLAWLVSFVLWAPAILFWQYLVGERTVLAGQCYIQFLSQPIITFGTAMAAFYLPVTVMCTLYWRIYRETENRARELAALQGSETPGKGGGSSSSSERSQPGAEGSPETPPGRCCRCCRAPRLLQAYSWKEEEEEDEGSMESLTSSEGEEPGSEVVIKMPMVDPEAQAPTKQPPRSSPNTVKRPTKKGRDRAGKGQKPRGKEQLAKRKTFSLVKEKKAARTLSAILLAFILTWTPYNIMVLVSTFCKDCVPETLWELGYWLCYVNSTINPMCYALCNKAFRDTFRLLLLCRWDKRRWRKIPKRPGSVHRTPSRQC

rat M4 = molecular target: T5, rat M4 (Rattus norvegicus, UniProt P08485); experiment: mAChR selectivity, PAM activity at rat M4; type: cell-based
T5 sequence (P08485 1-478): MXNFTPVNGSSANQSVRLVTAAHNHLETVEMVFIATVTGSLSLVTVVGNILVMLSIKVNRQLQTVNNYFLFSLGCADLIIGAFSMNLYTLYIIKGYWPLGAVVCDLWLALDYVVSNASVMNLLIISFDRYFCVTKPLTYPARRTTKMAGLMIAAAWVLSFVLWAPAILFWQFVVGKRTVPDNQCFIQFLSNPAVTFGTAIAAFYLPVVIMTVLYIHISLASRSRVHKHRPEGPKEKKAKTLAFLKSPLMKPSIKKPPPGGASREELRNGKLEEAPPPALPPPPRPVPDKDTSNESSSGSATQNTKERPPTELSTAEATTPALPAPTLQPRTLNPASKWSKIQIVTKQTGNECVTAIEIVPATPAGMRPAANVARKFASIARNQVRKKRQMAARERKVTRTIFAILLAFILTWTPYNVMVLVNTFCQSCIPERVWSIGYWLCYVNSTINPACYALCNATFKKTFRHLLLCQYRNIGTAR

rat M3 = rat M3 (Rattus norvegicus, UniProt P08483); experiment: mAChR selectivity, PAM activity at rat M3; type: cell-based
rat M3, sequence (P08483 whole entry): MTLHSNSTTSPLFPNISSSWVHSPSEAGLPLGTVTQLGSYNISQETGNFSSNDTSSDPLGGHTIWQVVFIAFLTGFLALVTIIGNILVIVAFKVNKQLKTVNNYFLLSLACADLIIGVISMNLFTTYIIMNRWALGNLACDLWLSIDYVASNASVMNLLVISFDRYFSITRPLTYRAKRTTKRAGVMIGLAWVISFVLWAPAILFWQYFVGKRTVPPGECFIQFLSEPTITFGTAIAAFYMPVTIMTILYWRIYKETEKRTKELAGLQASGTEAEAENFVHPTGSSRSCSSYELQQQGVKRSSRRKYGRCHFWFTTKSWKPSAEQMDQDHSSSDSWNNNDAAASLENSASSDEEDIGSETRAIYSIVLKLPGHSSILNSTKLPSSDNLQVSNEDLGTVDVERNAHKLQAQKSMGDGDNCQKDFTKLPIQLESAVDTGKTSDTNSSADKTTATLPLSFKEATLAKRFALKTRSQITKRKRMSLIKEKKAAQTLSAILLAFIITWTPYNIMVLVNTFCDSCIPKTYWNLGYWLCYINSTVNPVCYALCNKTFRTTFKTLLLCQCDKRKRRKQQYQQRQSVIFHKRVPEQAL

human M3 = human M3 (Homo sapiens, UniProt P20309); experiment: mAChR selectivity, PAM activity at human M3; type: cell-based
human M3, sequence (P20309 whole entry): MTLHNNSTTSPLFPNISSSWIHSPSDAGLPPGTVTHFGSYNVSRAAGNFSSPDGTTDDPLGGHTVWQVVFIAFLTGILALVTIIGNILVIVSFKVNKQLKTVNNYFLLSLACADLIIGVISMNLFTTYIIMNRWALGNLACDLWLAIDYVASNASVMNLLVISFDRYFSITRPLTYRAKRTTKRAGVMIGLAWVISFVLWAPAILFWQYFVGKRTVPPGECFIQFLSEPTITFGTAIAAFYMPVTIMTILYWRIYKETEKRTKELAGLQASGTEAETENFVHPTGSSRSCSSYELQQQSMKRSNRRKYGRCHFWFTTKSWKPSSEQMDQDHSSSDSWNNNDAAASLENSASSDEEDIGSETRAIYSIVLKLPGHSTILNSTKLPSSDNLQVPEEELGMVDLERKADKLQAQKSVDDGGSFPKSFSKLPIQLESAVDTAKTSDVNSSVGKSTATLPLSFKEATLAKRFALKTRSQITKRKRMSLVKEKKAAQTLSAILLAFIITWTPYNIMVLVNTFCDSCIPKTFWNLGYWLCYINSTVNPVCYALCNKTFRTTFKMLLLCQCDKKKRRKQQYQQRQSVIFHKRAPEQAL

human M4 = molecular target: T6, human M4 (Homo sapiens, UniProt P08173); experiment: mAChR selectivity, PAM activity at human M4; type: cell-based; settings: result in words
T6 sequence (P08173 1-479): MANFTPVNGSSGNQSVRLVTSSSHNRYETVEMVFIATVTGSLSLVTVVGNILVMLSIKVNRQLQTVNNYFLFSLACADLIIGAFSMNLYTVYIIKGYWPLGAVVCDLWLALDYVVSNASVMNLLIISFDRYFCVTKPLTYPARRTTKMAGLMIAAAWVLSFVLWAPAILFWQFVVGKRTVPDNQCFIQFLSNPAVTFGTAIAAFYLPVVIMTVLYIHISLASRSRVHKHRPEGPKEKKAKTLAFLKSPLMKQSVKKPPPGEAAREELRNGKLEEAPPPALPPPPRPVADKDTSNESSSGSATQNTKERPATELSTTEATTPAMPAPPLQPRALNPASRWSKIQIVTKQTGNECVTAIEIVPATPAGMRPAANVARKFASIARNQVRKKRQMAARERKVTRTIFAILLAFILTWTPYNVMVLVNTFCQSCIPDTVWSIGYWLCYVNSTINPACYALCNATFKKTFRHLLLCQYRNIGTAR

human M2 = molecular target: T7, human M2 (Homo sapiens, UniProt P08172); experiment: mAChR selectivity, PAM activity at human M2; type: cell-based; settings: result in words
T7 sequence (P08172 1-466): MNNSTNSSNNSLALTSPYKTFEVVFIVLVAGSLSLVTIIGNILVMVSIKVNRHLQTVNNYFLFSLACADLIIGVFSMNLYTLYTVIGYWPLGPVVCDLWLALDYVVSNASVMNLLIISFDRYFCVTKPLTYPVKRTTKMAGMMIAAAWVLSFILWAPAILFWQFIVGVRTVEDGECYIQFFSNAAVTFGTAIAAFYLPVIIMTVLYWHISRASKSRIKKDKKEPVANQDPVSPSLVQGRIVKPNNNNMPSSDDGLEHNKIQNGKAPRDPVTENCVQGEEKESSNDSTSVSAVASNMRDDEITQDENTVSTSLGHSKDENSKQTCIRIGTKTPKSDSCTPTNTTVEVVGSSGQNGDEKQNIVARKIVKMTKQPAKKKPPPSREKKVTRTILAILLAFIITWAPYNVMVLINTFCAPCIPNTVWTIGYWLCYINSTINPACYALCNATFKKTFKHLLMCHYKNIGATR

rat M1 = molecular target: T8, rat M1 (Rattus norvegicus, UniProt P08482); experiment: mAChR selectivity, PAM activity at rat M1; type: cell-based
T8 sequence (P08482 1-460): T4 sequence (P11229 1-460) with A5V, T254S, P309S, R320K, A337G, I413V

[6] = PAM, functional calcium assay, n = 3

SMILES: CCN(Cc1ccccc1C(F)(F)F)C(=O)C1CCN(S(=O)(=O)c2ccc3[nH]ncc3c2)CC1 [ML380, 1-((1H-indazol-5-yl)sulfonyl)-N-ethyl-N-(2-(trifluoromethyl)benzyl)piperidine-4-carboxamide, reference compound]
- rightward shift in M5 PAM potency (human M5; FDSS7000 versus FlexStation II conditions): ~ 5 fold
- EC50 (human M5; hM5 EC50, PAM, 384-well FDSS7000): 1.1 µM
- EC50 (hM5): 0.19 µM

SMILES: CCN(C(=O)C1CCN(S(=O)(=O)c2ccc3[nH]ncc3c2)CC1)[C@@H]1CCc2ccccc21 [Compound 8, N-Ethyl-N-[(1R)-indan-1-yl]-1-(1H-indazol-5-ylsulfonyl)-piperidine-4-carboxamide]
- rM5 % ACh Max (rat M5; PAM): 63% ± 3%
- EC50 (rat M5; rM5 EC50, PAM): 0.409 µM
- EC50 (rat M5; rM5 pEC50 ± SEM, PAM): 0.38 µM
- EC50 (human M5; hM5 EC50, PAM, functional calcium assay, n = 3): 0.481 µM
- EC50 (human M5; hM5 pEC50 ± SEM, PAM, functional calcium assay, n = 3): 0.457 µM
- metabolism in MetID studies [1]: extensive oxidative metabolism
- Kp (rat brain distribution): 0.17
- Kp uu (rat brain distribution): 0.07
- fraction unbound [2]: 0.019
- fraction unbound [3]: 0.017
- fraction unbound [4]: 0.043
- predicted hepatic clearance CLhep, human [5]: 20.8 mL/min/kg

SMILES: CCCN(C(=O)C1CCN(S(=O)(=O)c2ccc3[nH]ncc3c2)CC1)[C@@H]1CCc2c(F)cccc21 [Compound 18g]
- rM5 % ACh Max (rat M5; PAM): 76 % ACh Max and 76 ± 7 % ACh Max
- rM5 pEC50 ± SEM (rat M5; PAM): 7.13 ± 0.04
- EC50 (rat M5; read-out: rM5 EC50, PAM): 0.074 µM
- hM5 % ACh Max (human M5; [6]): 74 % ACh Max and 74±6 % ACh Max
- hM5 pEC50 ± SEM (human M5; [6]): 7.46±0.15
- increase in M5 PAM potency relative to 18a (human M5; hM5): > 10 fold
- EC50 (human M5; read-out: hM5 EC50, PAM, functional calcium assay, n = 3): 0.041 µM
- rat M2 PAM activity (rat M2): inactive
- selectivity for M5 versus M1 (human M1; M5-preferring PAM): 20 fold
- human M1 % ACh Max (human M1; PAM activity): 67 % ACh Max
- EC50 (human M1; read-out: human M1 EC50, PAM activity): 1.03 µM
- rat M4 % ACh Max (rat M4): 49 % ACh Max
- EC50 (rat M4; read-out: rat M4 EC50): 3.91 µM
- rat M3 % ACh Max (rat M3): 51 % ACh Max
- EC50 (rat M3; read-out: rat M3 EC50): 0.772 µM
- selectivity for M5 versus M3 (human M3; M5-preferring PAM): 10 fold
- human M3 % ACh Max (human M3; PAM activity): 71 % ACh Max
- EC50 (human M3; read-out: human M3 EC50, PAM activity): 0.466 µM
- human M4 PAM activity (human M4): inactive
- human M2 PAM activity (human M2): inactive
- rat M1 % ACh Max (rat M1): 69 % ACh Max
- EC50 (rat M1; read-out: rat M1 EC50): 0.904 µM
